Compound activity from PubChem BioAssay.
OX1R antag-1: blocks the human orexin 1 receptor; inhibition, % at 5 µM; 330,000 tested, 0.43% active; AID 434989; CHO/OX1R cells, Fluo-8 calcium fluorescence, orexin A;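 active = inhibition above its plate's threshold, mean inhibition of all tested compounds on the plate plus 3 SD, cut at about 37% in these data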;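 note: 0% = orexin A challenge wells and 100% = SB-334867-A antagonist wells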
GalR3 antag: human GalR3 antagonism | AID 651719 | HEK293 GalR3-CNG cAMP membrane potential fluorescence; galR3 body fused to GalR1 C-terminus | inhibition, % at 3 µM | O60755 | 360,000 tested, 0.44% active;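 active = inhibition above the screen-wide average plus 3 SD, cut at about 13% in these data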;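 note: forskolin and galanin both at EC90 stimulate the cells; cAMP rise reported by CNG channel membrane potential dye signal; 0% = forskolin plus galanin with DMSO and 100% = forskolin alone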
Target sequence (O60755 1-299 limits assumed): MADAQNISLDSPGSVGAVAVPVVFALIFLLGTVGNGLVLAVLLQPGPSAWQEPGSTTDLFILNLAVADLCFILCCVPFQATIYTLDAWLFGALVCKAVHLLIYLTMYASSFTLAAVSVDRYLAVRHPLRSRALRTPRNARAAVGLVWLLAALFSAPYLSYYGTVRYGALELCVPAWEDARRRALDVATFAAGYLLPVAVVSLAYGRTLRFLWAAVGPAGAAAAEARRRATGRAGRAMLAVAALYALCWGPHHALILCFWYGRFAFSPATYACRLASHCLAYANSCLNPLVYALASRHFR
OX1R antag-2: blocks the human orexin 1 receptor | 330,000 tested, 1.8% active | inhibition, % at 6.6 µM | AID 485270 | OX1R-expressing cells, FRET antagonist read-out; in the data active = inhibition mostly above about 38%, no sharp cut-off; inactive = mostly below about 40%;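 note: 0% = agonist challenge alone and 100% = reference antagonist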
GPR7 antag: human neuropeptides B/W receptor 1 antagonism | inhibition, % at 4.4 µM | AID 1861 | P48145 | 290,000 tested, 1.1% active | GPR7-expressing cells, fluorescence antagonist assay; in the data active = inhibition above about 16%, passing the limit was not always enough;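 note: cells stimulated with the agonist NPW; 0% = agonist with vehicle and 100% = vehicle without agonist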
Target sequence (P48145 whole entry, looked up): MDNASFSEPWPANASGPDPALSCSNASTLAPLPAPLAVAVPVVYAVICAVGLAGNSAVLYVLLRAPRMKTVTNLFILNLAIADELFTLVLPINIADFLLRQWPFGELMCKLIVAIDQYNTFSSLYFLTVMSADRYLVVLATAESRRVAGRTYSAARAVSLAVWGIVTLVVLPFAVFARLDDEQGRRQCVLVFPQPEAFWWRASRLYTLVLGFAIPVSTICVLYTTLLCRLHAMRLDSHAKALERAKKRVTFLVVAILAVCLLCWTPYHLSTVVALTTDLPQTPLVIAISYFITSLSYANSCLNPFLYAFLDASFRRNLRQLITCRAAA
CHO parental Ca: signal in parental CHO cells, OX1R antagonist counter-screen. 330,000 tested, 0.63% active. parental CHO-K1, ATP-induced calcium, Fluo-8 fluorescence. inhibition, % at 5.6 µM;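 active = inhibition above that plate's mean sample inhibition plus 3 SD, cut at about 26% in these data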;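 note: 0% = ATP-challenged DMSO wells and 100% = DMSO wells without ATP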
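Assay system – parental CHO cells · Reagent – ATP stimulus · Detection – intracellular calcium via Fluo-8 no-wash fluorescent dye · Evaluation – percent inhibition of ATP-evoked calcium rise, normalized to controls · Controls – ATP wells versus no-ATP DMSO wells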
* marks the source's active call; other numbers are inactive results; · = no result shown. Hits are enriched below; roughly 3.1% of the tested compounds scored in any of these assays.

SMILES	OX1R antag-1	GalR3 antag	OX1R antag-2	GPR7 antag	CHO parental Ca
Cc1cc(S(=O)(=O)Nc2ccc3cn[nH]c3c2)c(C)cc1Cl	7	-8	28	-11	40*
Cc1ccc(NC(=O)c2ccc(NCCN)c([N+](=O)[O-])c2)cc1Cl	-11	-6	10	8	-3
COc1cccc(C(=O)N2CCC[C@H]2C(=O)N2CCC[C@H]2C(=O)N[C@H](C)c2ccccc2)c1	·	-3	·	·	·
CC1=C(C(=O)Nc2ccc(Cl)cc2)C(c2cccs2)n2nnnc2N1 (stereo not drawn)	-7	-5	8	20*	-12
COC(=O)[C@@]12C[C@@H](CC(=O)NCc3cccs3)C(=O)N(Cc3cccc4ccccc34)C1=CCC(C)(C)C2	·	-8	·	·	·
CCCCNc1nc(CC)c2c(c1C#N)CCCC2	-10	-1	18	-5	-8
COc1ccc(CC(=O)NCC2CCN(C(=O)C(=O)c3cc4ccccc4o3)CC2)cc1	·	0	·	·	·
Cc1c(NC(=O)c2ccccc2N(C)S(=O)(=O)c2ccccc2)c(=O)n(-c2ccccc2)n1C	-12	0	41*	-5	-11
O=C(CC[C@H]1O[C@@H](n2ccc(=O)[nH]c2=O)[C@H](O)[C@@H]1O)NCC(c1ccccc1)c1ccccc1	·	-7	·	·	·
Cn1ccc(NS(=O)(=O)c2cc(Br)ccc2Br)n1	-4	-6	12	·	8
O=C(CSc1nnc(-c2c[nH]c3ccccc23)n1CC1CCCO1)Nc1ccc2c(c1)OCCO2 (stereo not drawn)	-19	-1	26	-10	-22
CC(C)(C)C(=O)/C(=C/c1ccncc1)n1cncn1	-11	6	-1	-6	4
CC(C)Oc1ccc(/C=N/NC(=O)c2nnn(-c3nonc3N)c2CN(C)c2ccccc2)cc1	22	3	56*	-16	-6
C[C@H](CO)N1C[C@H](C)[C@H](CN(C)C(=O)Nc2ccccc2)OCc2cnnn2CCCC1=O	·	-4	·	·	·
COC(=O)c1c(C)nc2nonc2c1N	-4	-2	65*	-9	5
CCCNC(=O)C[C@H]1C[C@H]2c3cc(NC(=O)Nc4ccc(F)cc4)ccc3O[C@H]2[C@@H](CO)O1	·	2	·	·	·
COc1ccccc1Cc1c(-c2cccc(Br)c2)nc2ccc(C)cn12	·	-6	·	·	·
CC(C)CNc1cccc2c1S(=O)(=O)N(Cc1ccc(F)cc1)[C@@H](C)[C@H](c1ccccc1)O2	·	-8	·	·	·
COC(=O)c1cccc(NC(=O)/C=C/c2ccc3c(c2)OCO3)c1	-2	-5	52*	5	-5
O=C1Nc2ccccc2O/C1=C\c1ccccc1Br	4	-11	45*	-14	-16
Cn1c(/C=C/c2cccc(Br)c2)nc2ccccc2c1=O	25	-3	60*	4	-34
Nc1ccc2nc3c(=O)n(CCc4ccccc4)c(=O)[nH]c3nc2c1	42*	-6	19	7	36*
Cc1ccc(S(=O)(=O)Nc2ccc(SC(F)F)cc2)c(C)c1	2	-9	-12	-13	43*
Nc1ccccc1Nc1ccncc1[N+](=O)[O-]	-7	-4	24	-4	-4
Cc1noc(C)c1S(=O)(=O)Nc1ccc(C(=O)N2CCN(c3ccc(Cl)cc3)CC2)cc1	49*	-7	45	-11	36*
SMILES	OX1R antag-1	GalR3 antag	OX1R antag-2	GPR7 antag	CHO parental Ca
O=C(Nc1cccc(S(=O)(=O)N2CCCCC2)c1)C1CCCN1S(=O)(=O)c1ccccc1F (stereo not drawn)	25	6	28*	·	-12
Cc1ccc(OCCN2CCN(C(=O)CCC(=O)Nc3nnc(CC(C)C)s3)CC2)cc1	6	-4	18	6	-10
CN(C)CCOC1c2ccccc2CCc2ccc3ccccc3c21 (stereo not drawn)	-22	-5	2	·	-19
CCn1c(=O)c(C(=O)NNC(=O)c2cccc(Cl)c2)c(O)c2ccccc21	98*	-8	27	-18	95*
CC(C)(C)c1ccc(C(O)c2ncc(-c3cccc(F)c3)[nH]2)cc1 (stereo not drawn)	·	-5	·	·	·
Nc1ccc(-c2c3ccc(=O)cc-3oc3cc(O)ccc23)cc1C(=O)O	84*	-10	69*	29	70*
CC(=O)Nc1ccc(OCCC[n+]2ccccc2)cc1	-7	-3	10	4	-7
CC(Sc1nc(-c2ccccc2)cc(C(F)(F)F)n1)C(=O)N1CCCC1 (stereo not drawn)	-13	0	7	-5	-11
Cc1c(C2(O)CCCCC2)[nH]c2ccc(C(F)(F)F)cc12	47	-4	53*	·	57*
Cc1cccc(NC(=O)c2ncn3c2C(=O)N(C)CC3)c1	·	-3	·	·	·
Cc1cc2c(cc1S(=O)(=O)N1CCN(c3ccccc3)CC1)OCCN2C	-32	·	17	-1	34*
CCCCN1C(=O)/C(=C/C=C2\N(C)c3ccccc3C2(C)C)SC1=S	51*	·	1	14	32
C=C(C)Cn1c(C2CC(=O)N(Cc3ccccc3)C2)nc2ccccc21 (stereo not drawn)	-28	-2	8	·	-2
CCSC(=O)N(CC)CC(=O)Nc1c(CC)cccc1CC	-11	·	22	21*	-9
O=C(CN1C(=O)S/C(=C/c2ccncc2)C1=O)Nc1ccccc1	-7	-1	64*	5	-2
O=C(OCC(=O)N1CCCC1)c1ccc(Cl)c([N+](=O)[O-])c1	1	-9	65*	-2	-2
C[C@H](N)C(=O)OCc1ccc([N+](=O)[O-])cc1	-2	-6	13	-15	4
Nc1ccc(C(=O)OCCCc2nc3cc4ccccc4cc3[nH]2)cc1	-12	-6	41*	-2	-10
Cc1ccc(C)c(OCC(=O)NNC(=O)c2ccc(NC(=O)C3CC3)cc2)c1	·	0	·	-8	·
O=C1c2ccccc2-c2ccc(C(=O)N3CCOCC3)cc21	-21	-5	60*	-4	4
CC(C)CN=CC1=C(O)c2ccccc2C1=O	-20	-2	21	-9	-21
O=C(CSCc1ccc(Cl)cc1)Nc1cc([N+](=O)[O-])ccc1O	14	0	105*	3	5
CN(C)c1ccc(NC(=O)/C=C/c2ccccc2Cl)cc1	-8	-3	64*	-6	-16
O=C(O)c1ccc(C(=O)c2ccc3c(c2)C(=O)N(CC2CCCO2)C3=O)cc1 (stereo not drawn)	-2	0	56*	-9	1
COc1ccc2nc3ccccc3nc2c1NC(=O)c1ccccc1Cl	-43	-3	51*	-14	-27
Cc1cc(N2CCN(C(=O)OC(C)(C)C)C[C@H]2C)ccc1N1CC[C@@H](O)C1	·	-8	·	·	·
Cc1ccc(NC(=O)Nc2ccccc2)cc1[N+](=O)[O-]	3	1	49	25*	26
CC(C)(C)[C@H]1COC(=O)[C@@H](Cc2ccc(F)cc2)C/C=C\C[C@@H](CC(=O)N[C@@H](CO)Cc2ccccc2)C(=O)N1	43	-6	62*	·	-34
